From PMC2195561 (The Journal of Experimental Medicine, 1999)
No end group written: not given here.

How the values were obtained:
TAP [1] = test: Direct TAP-mediated translocation of radiolabeled peptides, murine TAP; type: biochemical; settings: data not shown
TAP [2] = target: T1, TAP (Homo sapiens, UniProt Q03518+Q03519); test: Direct TAP-mediated translocation of radiolabeled peptides, human TAP; type: biochemical; settings: streptolysin O–permeabilized LCL721 cells; Con A–Sepharose recovery; Fig. 1 B
T1 sequence (Q03518 1-748): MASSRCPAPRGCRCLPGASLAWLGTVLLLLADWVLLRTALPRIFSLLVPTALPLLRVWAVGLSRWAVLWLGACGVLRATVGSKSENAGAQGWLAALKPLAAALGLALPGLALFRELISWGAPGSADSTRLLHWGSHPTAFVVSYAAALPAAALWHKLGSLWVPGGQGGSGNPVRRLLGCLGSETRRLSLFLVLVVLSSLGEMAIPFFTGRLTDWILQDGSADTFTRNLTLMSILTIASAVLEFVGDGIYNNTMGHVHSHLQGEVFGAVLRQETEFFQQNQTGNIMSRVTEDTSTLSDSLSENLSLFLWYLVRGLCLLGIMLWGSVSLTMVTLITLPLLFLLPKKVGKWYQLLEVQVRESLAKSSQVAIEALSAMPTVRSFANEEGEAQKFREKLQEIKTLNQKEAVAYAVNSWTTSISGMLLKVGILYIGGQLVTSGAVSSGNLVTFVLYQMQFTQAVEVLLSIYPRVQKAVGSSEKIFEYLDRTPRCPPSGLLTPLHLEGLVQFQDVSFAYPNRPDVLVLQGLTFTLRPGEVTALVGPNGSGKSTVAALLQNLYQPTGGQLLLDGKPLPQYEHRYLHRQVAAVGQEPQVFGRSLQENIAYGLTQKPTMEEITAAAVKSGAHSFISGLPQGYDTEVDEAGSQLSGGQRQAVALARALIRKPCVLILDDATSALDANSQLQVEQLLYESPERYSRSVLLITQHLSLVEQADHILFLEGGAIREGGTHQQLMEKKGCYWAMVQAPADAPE
T1 sequence (Q03519 1-686): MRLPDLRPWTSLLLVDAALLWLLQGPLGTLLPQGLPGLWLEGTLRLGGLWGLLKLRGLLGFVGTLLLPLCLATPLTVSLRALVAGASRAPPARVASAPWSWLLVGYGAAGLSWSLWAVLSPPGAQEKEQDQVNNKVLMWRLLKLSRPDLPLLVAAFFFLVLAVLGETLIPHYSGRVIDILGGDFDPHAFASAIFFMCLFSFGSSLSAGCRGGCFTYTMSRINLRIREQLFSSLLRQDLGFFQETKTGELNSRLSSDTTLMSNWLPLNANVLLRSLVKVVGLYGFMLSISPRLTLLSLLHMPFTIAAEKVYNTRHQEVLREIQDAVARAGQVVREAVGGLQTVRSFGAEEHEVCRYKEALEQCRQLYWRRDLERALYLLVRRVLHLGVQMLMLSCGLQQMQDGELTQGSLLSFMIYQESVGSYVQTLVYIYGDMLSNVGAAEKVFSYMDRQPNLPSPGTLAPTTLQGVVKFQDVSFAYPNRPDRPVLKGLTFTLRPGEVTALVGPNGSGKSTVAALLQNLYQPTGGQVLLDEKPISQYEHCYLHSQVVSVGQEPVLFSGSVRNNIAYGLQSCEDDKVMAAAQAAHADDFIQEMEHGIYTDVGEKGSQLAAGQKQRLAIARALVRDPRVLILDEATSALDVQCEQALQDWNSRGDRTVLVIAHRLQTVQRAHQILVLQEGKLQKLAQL
In short: (§1)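 Test peptides carrying an N-linked glycosylation sequon are radioiodinated (Na-125I, chloramine-T) and added to streptolysin O–permeabilized LCL721 cells. Peptide reaching the ER acquires an N-glycan and is recovered on Con A–Sepharose, given as a fraction of total input. Controls are samples run without ATP and TAP-deficient T2 cells.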

Con A = test: Con A–Sepharose recovery in the absence of ATP; type: binding; settings: no N-linked glycan, Fig. 1 B
In short: as §1

TAP [3] = target: T1, TAP; test: Competition of TAP-mediated translocation of iodinated peptide 417; type: biochemical
In short: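 Iodinated index peptide (125I via chloramine-T) premixed with unlabelled competitor peptide, then added to streptolysin O–permeabilized human LCL721 cells for TAP-mediated transport into the ER. Translocated index peptide is given as a fraction of that recovered without competitor.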

Substance	translocation by murine TAP (TAP [1])	translocation by human TAP (TAP [2])	recovery by Con A–Sepharose in the absence of ATP (Con A)	IC50 (TAP [3]) [µM]
TVNKTERAY [compound 417, reference compound]	very efficiently translocated	very efficiently translocated		
TVNKTES [O-β-GlcNAc]AY [417-G]		also translocated by TAP	not itself a ligand for Con A	
FASGNYSAL [wt-S]				12
TVNKTESAY [417-S]	very efficiently translocated	very efficiently translocated		
